Data reported in ChEMBL document CHEMBL3286109, “Structure-activity relationship studies of indole-based compounds as small molecule HIV-1 fusion inhibitors targeting glycoprotein 41” (J Med Chem, 2014).

Columns and labels:
[1] = Binding affinity to HIV1 Envelope glycoprotein gp41 Fe(env2.0)3 using C18FL as probe by fluorescence assay; set-up: species or system Human immunodeficiency virus 1
[2] = Inhibition of HIV1 HXB2 gp41-mediated cell-cell fusion between viral envelope-expressing human HL2/3 cells to human TZM-bl cells by luciferase reporter assay; type: cell-based; conditions: Human immunodeficiency virus 1, HXB2, TZM-bl
[3] = system: Human immunodeficiency virus 1; test: Antiviral activity against HIV-1 Ba-L infected in human MAGI-CCR5 cells assessed as inhibition of viral replication after 48 hrs by chemiluminescence assay; type: functional, organism-based; conditions: Human immunodeficiency virus 1, Ba-L, MAGI-CCR5, 48 h
[4] = system: Human immunodeficiency virus 1; test: Antiviral activity against HIV-1 3B infected in human MAGI-CCR5 cells assessed as inhibition of viral replication after 48 hrs by chemiluminescence assay; type: functional, organism-based; conditions: Human immunodeficiency virus 1, 3B, MAGI-CCR5, 48 h
[5] = Cytotoxicity against human MAGI-CCR5 cells assessed as inhibition of cell viability by MTS assay; type: cell-based; conditions: read-out: TC50 (the source's name)
[6] = Cytotoxicity against human TZM-bl cells assessed as inhibition of cell viability by resazurin assay; conditions: read-out: TC50 (the source's name)
[7] = system: Human immunodeficiency virus 1; test: Antiviral activity against HIV-1 Ba-L subtype B infected in human PBMC assessed as reverse transcriptase activity after 6 days by microtiter plate-based assay; type: functional, organism-based; conditions: Human immunodeficiency virus 1, Ba-L subtype B, 144 h
In short: (§1)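 PBMCs from screened donors, Ficoll-purified, stimulated with 4 μg/mL phytohemagglutinin, kept in 20 U/mL IL-2; cells from two donors pooled, 5 × 10^4 cells/well.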

[8] = system: Human immunodeficiency virus 1; test: Antiviral activity against HIV-1 92BR014 subtype B infected in human PBMC assessed as reverse transcriptase activity after 6 days by microtiter plate-based assay; type: functional, organism-based; conditions: Human immunodeficiency virus 1, 92BR014 subtype B, 144 h; in short: as §1
[9] = system: Human immunodeficiency virus 1; test: Antiviral activity against HIV-1 01CM0005BBY subtype CRF02_AG infected in human PBMC assessed as reverse transcriptase activity after 6 days by microtiter plate-based assay; type: functional, organism-based; conditions: Human immunodeficiency virus 1, 01CM0005BBY subtype CRF02_AG, 144 h; in short: as §1
[10] = system: Human immunodeficiency virus 1; test: Antiviral activity against HIV-1 02CM0015BBY subtype CRF02_AG infected in human PBMC assessed as reverse transcriptase activity after 6 days by microtiter plate-based assay; type: functional, organism-based; conditions: Human immunodeficiency virus 1, 02CM0015BBY subtype CRF02_AG, 144 h; in short: as §1
[11] = system: Human immunodeficiency virus 1; test: Antiviral activity against HIV-1 91DJ263 subtype CRF02_AG infected in human PBMC assessed as reverse transcriptase activity after 6 days by microtiter plate-based assay; type: functional, organism-based; conditions: Human immunodeficiency virus 1, 91DJ263 subtype CRF02_AG, 144 h; in short: as §1
[12] = system: Human immunodeficiency virus 1; test: Antiviral activity against HIV-1 00UG_D26830M4 subtype D infected in human PBMC assessed as reverse transcriptase activity after 6 days by microtiter plate-based assay; type: functional, organism-based; conditions: Human immunodeficiency virus 1, 00UG_D26830M4 subtype D, 144 h; in short: as §1
[13] = system: Human immunodeficiency virus 1; test: Antiviral activity against HIV-1 92UG001 subtype D infected in human PBMC assessed as reverse transcriptase activity after 6 days by microtiter plate-based assay; type: functional, organism-based; conditions: Human immunodeficiency virus 1, 92UG001 subtype D, 144 h; in short: as §1
[14] = Cytotoxicity against human PBMC assessed as inhibition of cell viability by MTS assay; type: cell-based; conditions: read-out: TC50 (the source's name)
[15] = Therapeutic index, ratio of TC50 for human PBMC to EC50 for HIV-1 Ba-L subtype B infected in human PBMC; conditions: read-out: TI
[16] = Therapeutic index, ratio of TC50 for human PBMC to EC50 for HIV-1 92BR014 subtype B infected in human PBMC; conditions: read-out: TI
In short: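 Human PBMC from screened donors were Ficoll-purified, stimulated with 4 μg/mL phytohemagglutinin, and kept in 20 U/mL IL-2. Cells from two donors were pooled at 5 × 10^4 cells/well and given nine serial compound dilutions in triplicate, then HIV-1 at a final MOI of about 0.1. TC50 was measured in parallel cultures by MTS viability. TI = TC50/EC50.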

[17] = Therapeutic index, ratio of TC50 for human PBMC to EC50 for HIV-1 01CM0005BBY subtype CRF02_AG infected in human PBMC; conditions: read-out: TI
[18] = Therapeutic index, ratio of TC50 for human PBMC to EC50 for HIV-1 02CM0015BBY subtype CRF02_AG infected in human PBMC; conditions: read-out: TI
[19] = Therapeutic index, ratio of TC50 for human PBMC to EC50 for HIV-1 91DJ263 subtype CRF02_AG infected in human PBMC; conditions: read-out: TI
[20] = Therapeutic index, ratio of TC50 for human PBMC to EC50 for HIV-1 00UG_D26830M4 subtype D infected in human PBMC; conditions: read-out: TI
[21] = Therapeutic index, ratio of TC50 for human PBMC to EC50 for HIV-1 92UG001 subtype D infected in human PBMC; conditions: read-out: TI
[22] = Retardation factor of the compound using 40% EtOAc/hexanes as solvent system by silca gel chromatography; type: physicochemical
[23] = Retardation factor of the compound using 50% EtOAc/hexanes as solvent system by silca gel chromatography; type: physicochemical

Row | Compound | Ki [1] | EC50 [2] | EC50 [3] | EC50 [4] | CC50 [5] | CC50 [6] | EC50 [7] | EC90 [7] | EC50 [8] | EC90 [8] | EC90 [9] | EC50 [10] | EC90 [10] | EC50 [11] | EC90 [11] | EC50 [12] | EC90 [12] | EC90 [13] | CC50 [14] | selectivity ratio [15] | also measured
1 | COc1ccc(Cn2ccc3cc(-c4ccc5c(ccn5Cc5cccc(C(=O)O)c5)c4)ccc32)cc1 | 3900 nM | 12000 nM | 18000 nM | 20000 nM | 55000 nM | > 100000 nM | – | – | – | – | – | – | – | – | – | – | – | – | – | – | –
2 | COC(=O)c1cccc(Cn2ccc3ccc(-c4ccc5ccn(Cc6cccc(C(=O)O)c6)c5c4)cc32)c1 | 600 nM | 200 nM | 200 nM | 200 nM | 15000 nM | 53000 nM | 360 nM | 630 nM | 460 nM | 1430 nM | 540 nM | 240 nM | 520 nM | 390 nM | 920 nM | 350 nM | 580 nM | 990 nM | 11600 nM | 32.2 | EC50 [9]: 290 nM; EC50 [13]: 400 nM; selectivity ratio [16]: 25.3; selectivity ratio [17]: 39.3; selectivity ratio [18]: 47.8; selectivity ratio [19]: 29.7; selectivity ratio [20]: 33.3; selectivity ratio [21]: 29.1; Rf [22]: 0.13
3 | CCOC(=O)c1cccc(Cn2ccc3ccc(-c4ccc5ccn(Cc6cccc(C(=O)O)c6)c5c4)cc32)c1 | 1000 nM | 700 nM | 300 nM | 500 nM | 43000 nM | > 50000 nM | 410 nM | 590 nM | 430 nM | 1230 nM | 550 nM | 370 nM | 560 nM | 350 nM | 580 nM | 390 nM | 570 nM | 1000 nM | > 50000 nM | > 121 | EC50 [9]: 340 nM; EC50 [13]: 350 nM; selectivity ratio [16]: > 116; selectivity ratio [17]: > 147; selectivity ratio [18]: > 137; selectivity ratio [19]: > 141; selectivity ratio [20]: > 128; selectivity ratio [21]: > 141; Rf [23]: 0.48
4 | O=C(O)c1cccc(Cn2ccc3ccc(-c4ccc5cc[nH]c5c4)cc32)c1 | 2700 nM | 15000 nM | 60000 nM | 47000 nM | > 50000 nM | > 100000 nM | – | – | – | – | – | – | – | – | – | – | – | – | – | – | Rf [22]: 0.13
5 | enfuvirtide | – | – | – | – | – | – | 7.55 nM | 23.6 nM | > 2000 nM | > 2000 nM | 55.8 nM | 16.9 nM | 43.4 nM | 120 nM | 206 nM | 108 nM | 195 nM | 71.3 nM | > 2000 nM | > 265 | selectivity ratio [17]: > 110; selectivity ratio [18]: > 118; selectivity ratio [19]: > 16.6; selectivity ratio [20]: > 18.6; selectivity ratio [21]: > 36
